According to ChEMBL document CHEMBL3352776, “Synthesis and biological evaluation of novel chiral diazepine derivatives as bombesin receptor subtype-3 (BRS-3) agonists incorporating an antedrug approach” (Bioorg Med Chem, 2015):
Values after ≈ are worked out from the molar mass of the structure shown.

Assays:
[1] = target: T1, Bombesin receptor subtype-3 (Homo sapiens, UniProt P32247); assay: Agonist activity at human BRS3 expressed in CHO-K1 cells by IP-One HTRF assay; type: cell-based
T1 sequence (P32247 whole entry): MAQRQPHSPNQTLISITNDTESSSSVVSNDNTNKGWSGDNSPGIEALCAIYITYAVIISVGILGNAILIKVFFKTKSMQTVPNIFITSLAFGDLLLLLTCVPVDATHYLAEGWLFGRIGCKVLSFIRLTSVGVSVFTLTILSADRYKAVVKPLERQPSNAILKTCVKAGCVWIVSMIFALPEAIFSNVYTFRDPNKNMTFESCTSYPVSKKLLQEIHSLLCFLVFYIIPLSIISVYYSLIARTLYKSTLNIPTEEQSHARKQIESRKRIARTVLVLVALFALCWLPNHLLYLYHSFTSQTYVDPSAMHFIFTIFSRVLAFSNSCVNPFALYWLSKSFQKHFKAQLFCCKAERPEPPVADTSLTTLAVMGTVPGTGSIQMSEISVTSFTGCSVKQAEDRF

[2] = Solubility of the compound in JP2; type: physicochemical
[3] = system: Mus musculus; assay: Antiobesity activity in po dosed C57BL/6N mouse assessed as anorectic effect; type: functional, organism-based
How it was run: (§1)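 Male C57BL/6N mice, 7 weeks old, were fasted 16 h, housed singly and habituated 1 h. They then received a single oral dose (1, 3, 10, 30 mg/kg) or vehicle (0.5% methylcellulose). Chow was given 1 h later and cumulative intake over 6 h was recorded. n = 4–5; Dunnett's test versus vehicle.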

[4] = system: Mus musculus; assay: (§2) Half life in mouse at 30 mg/kg, po; type: ADME, organism-based; design: dose 30 mg/kg, route oral; conditions: in vivo, BLD = below limit of detection
[5] = system: Mus musculus; assay: Cmax in mouse assessed as 2-[(5R)-4-[2-(3-hydroxyphenyl)acetyl]-8-(trifluoromethyl)-1,2,3,5-tetrahydropyrido[2,3-e][1,4]diazepin-5-yl]acetic acid inactive metabolite at 30 mg/kg, po; type: ADME, organism-based; design: dose 30 mg/kg, route oral; conditions: in vivo
[6] = system: Canis familiaris; assay: Cardiotoxicity in beagle dog assessed as heart rate at 3 mg/kg/3 ml, iv for 30 mins; type: toxicity, organism-based, Canis lupus familiaris; design: route intravenous; conditions: in vivo, 0.5 h
How it was run: (§3)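 Dogs were anaesthetized with halothane (0.5–1.5% end-tidal) after iv thiopental 30 mg/kg. Compound was dispersed at 1 mg/mL in 20% hydroxypropyl-β-cyclodextrin and infused into the femoral vein at 3 mg/kg/3 mL over 30 min. Femoral artery HR and mean BP were recorded for 60 min, normalized to the 0-min value; n = 2.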

[7] = target: T2, Bombesin receptor subtype-3 (Mus musculus, UniProt O54798); assay: Agonist activity at mouse BRS3 expressed in CHO-K1 cells by IP-One HTRF assay; type: cell-based
T2 sequence (O54798 whole entry): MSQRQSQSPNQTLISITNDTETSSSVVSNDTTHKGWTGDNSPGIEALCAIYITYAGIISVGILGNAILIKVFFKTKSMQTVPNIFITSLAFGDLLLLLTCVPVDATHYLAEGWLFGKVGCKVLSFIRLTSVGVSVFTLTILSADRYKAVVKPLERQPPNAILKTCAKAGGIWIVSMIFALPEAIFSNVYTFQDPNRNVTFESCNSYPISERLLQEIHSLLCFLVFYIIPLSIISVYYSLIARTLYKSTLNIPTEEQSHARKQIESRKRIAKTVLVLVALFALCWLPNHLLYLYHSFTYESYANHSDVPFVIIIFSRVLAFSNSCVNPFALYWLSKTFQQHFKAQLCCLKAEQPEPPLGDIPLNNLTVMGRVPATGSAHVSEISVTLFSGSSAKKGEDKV

[8] = system: Mus musculus; assay: Antiobesity activity in C57BL/6N mouse assessed as reduction in food intake at 30 mg/kg, po single dose; type: functional; how it was run: as §1
[9] = Fraction unbound in mouse plasma; type: ADME, cell-free
How it was run: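 Unbound fraction measured in mouse plasma.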

[10] = system: Mus musculus; assay: (§4) AUC in mouse at 30 mg/kg, po; type: ADME, organism-based, Plasma; design: dose 30 mg/kg, route oral; conditions: in vivo, BLD = below limit of detection
[11] = system: Canis familiaris; assay: Cardiotoxicity in beagle dog assessed as blood pressure at 3 mg/kg/3 ml, iv for 30 mins; type: toxicity, organism-based, Canis lupus familiaris; design: route intravenous; conditions: in vivo, 0.5 h; how it was run: as §3
[12] = system: Mus musculus; assay: Drug metabolism in mouse assessed as ratio of compound to 2-[(5R)-4-[2-(3-hydroxyphenyl)acetyl]-8-(trifluoromethyl)-1,2,3,5-tetrahydropyrido[2,3-e][1,4]diazepin-5-yl]acetic acid at 30 mg/kg, po; type: ADME, organism-based; design: dose 30 mg/kg, route oral; conditions: in vivo
[13] = system: Mus musculus; assay: Cmax in mouse assessed as 3-[2-[(5R)-5-(carboxymethyl)-8-(trifluoromethyl)-1,2,3,5-tetrahydropyrido[2,3-e][1,4]diazepin-4-yl]-2-oxoethyl]benzoic acid inactive metabolite at 30 mg/kg, po; type: ADME, organism-based; design: dose 30 mg/kg, route oral; conditions: in vivo
How it was run: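 Mice acclimated 7–11 days with free access to chow and tap water, then given the ester parent orally at 30 mg/kg as a suspension in 0.5 (w/v)% methyl cellulose 400. Plasma was stored at −20 °C. The carboxylic acid metabolite was quantified in plasma by LC–MS/MS. Cmax is the average of 2 or 3 mice.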

[14] = system: Mus musculus; assay: Drug metabolism in mouse assessed as ratio of compound to 3-[2-[(5R)-5-(carboxymethyl)-8-(trifluoromethyl)-1,2,3,5-tetrahydropyrido[2,3-e][1,4]diazepin-4-yl]-2-oxoethyl]benzoic acid inactive metabolites at 30 mg/kg, po; type: ADME, organism-based; design: dose 30 mg/kg, route oral; conditions: in vivo
[15] = Cmax in mouse at 30 mg/kg, po; type: ADME, organism-based; design: dose 30 mg/kg, route oral; conditions: in vivo
[16] = as §2; type: ADME, organism-based; design: dose 30 mg/kg, route oral; conditions: in vivo
[17] = system: Mus musculus; assay: AUC in mouse assessed as 2-[(5R)-4-[2-(3-Hydroxyphenyl)acetyl]-8-(trifluoromethyl)-1,2,3,5-tetrahydropyrido[2,3-e][1,4]diazepin-5-yl]acetic acid at 30 mg/kg, po; type: ADME, organism-based, Plasma; design: dose 30 mg/kg, route oral; conditions: in vivo
[18] = system: Mus musculus; assay: Half life in mouse assessed as 2-[(5R)-4-[2-(3-Hydroxyphenyl)acetyl]-8-(trifluoromethyl)-1,2,3,5-tetrahydropyrido[2,3-e][1,4]diazepin-5-yl]acetic acid at 30 mg/kg, po; type: ADME, organism-based; design: dose 30 mg/kg, route oral; conditions: in vivo
[19] = as §4; type: ADME, organism-based, Plasma; design: dose 30 mg/kg, route oral; conditions: plasma
[20] = Tmax in mouse at 30 mg/kg, po; type: ADME, organism-based; design: dose 30 mg/kg, route oral; conditions: in vivo
[21] = system: Mus musculus; assay: Tmax in mouse assessed as 2-[(5R)-4-[2-(3-hydroxyphenyl)acetyl]-8-(trifluoromethyl)-1,2,3,5-tetrahydropyrido[2,3-e][1,4]diazepin-5-yl]acetic acid at 30 mg/kg, po; type: ADME, organism-based; design: dose 30 mg/kg, route oral; conditions: in vivo

| Structure (SMILES) | EC50 [1] | Cmax [5] | EC50 [7] | Ratio [12] | Cmax [13] | Ratio [14] | Cmax [15] | also measured |
| --- | --- | --- | --- | --- | --- | --- | --- | --- |
| CC(C)CC(=O)Oc1cccc(CC(=O)N2CCNc3nc(C(F)(F)F)ccc3[C@H]2CC(=O)O)c1 | 12 nM | 1260 nM | 43 nM | 0 | – | – | – | solubility [2]: 900 µg/mL (≈ 1820 µM); inhibition [3]: Dose-dependent effect; t1/2 [4]: BLD; Activity [6]: Non-toxic; inhibition in vivo at 30 mg/kg [8]: 30%; fraction unbound [9]: 0.108; AUC [10]: BLD; Activity [11]: Non-toxic |
| CCCCOC(=O)c1cccc(CC(=O)N2CCNc3nc(C(F)(F)F)ccc3[C@H]2CC(=O)O)c1 | 4 nM | – | 5.6 nM | – | 1630 nM | 0.0175 | 28.5 nM | – |
| CC(C)OC(=O)c1cccc(CC(=O)N2CCNc3nc(C(F)(F)F)ccc3[C@H]2CC(=O)O)c1 | 40 nM | – | 45 nM | – | 918 nM | 1.35 | 1240 nM | – |
| CC(C)COc1cccc(CC(=O)N2CCNc3nc(C(F)(F)F)ccc3[C@H]2CC(=O)O)c1 | – | – | – | – | – | – | – | Activity [6]: Toxic; Activity [11]: Toxic |
| CC(C)(C)CC(=O)Oc1cccc(CC(=O)N2CCNc3nc(C(F)(F)F)ccc3[C@H]2CC(=O)O)c1 | 8.7 nM | 32.5 nM | 20 nM | 0.179 | – | – | 5.8 nM | – |
| O=C(O)C[C@@H]1c2ccc(C(F)(F)F)nc2NCCN1C(=O)Cc1cccc(OC(=O)CC2CC2)c1 | 42 nM | 607 nM | 81 nM | 0 | – | – | – | – |
| CC(C)COC(=O)c1cccc(CC(=O)N2CCNc3nc(C(F)(F)F)ccc3[C@H]2CC(=O)O)c1 | 4.2 nM | – | 5.4 nM | – | 2120 nM | 0.0145 | 30.8 nM | – |
| CC(C)C(=O)Oc1cccc(CC(=O)N2CCNc3nc(C(F)(F)F)ccc3[C@H]2CC(=O)O)c1 | 68 nM | 680 nM | 282 nM | 0 | – | – | – | – |
| CCCCC(=O)Oc1cccc(CC(=O)N2CCNc3nc(C(F)(F)F)ccc3[C@H]2CC(=O)O)c1 | 19 nM | 1630 nM | 35 nM | 0.0175 | – | – | 28.5 nM | – |
| O=C(O)C[C@@H]1c2ccc(C(F)(F)F)nc2NCCN1C(=O)Cc1cccc(C(=O)OCC2CC2)c1 | 3.4 nM | – | 3.7 nM | – | 300 nM | 0.131 | 39.3 nM | – |
| O=C(O)C[C@@H]1c2ccc(C(F)(F)F)nc2NCCN1C(=O)Cc1cccc(O)c1 | > 10000 nM | – | > 10000 nM | – | – | – | 40 nM | solubility [2]: 780 µg/mL (≈ 1910 µM); half-life [16]: 15 min; AUC [17]: 1230 ng·h/mL; t1/2 [18]: 15 min; fraction unbound [9]: > 0.3; AUC [19]: 1230 ng·h/mL; Tmax [20]: 15 min; Tmax [21]: 15 min |
| O=C(O)C[C@@H]1c2ccc(C(F)(F)F)nc2NCCN1C(=O)Cc1cccc(C(=O)O)c1 | > 10000 nM | – | > 10000 nM | – | – | – | – | – |
| CC(C)(C)COC(=O)c1cccc(CC(=O)N2CCNc3nc(C(F)(F)F)ccc3[C@H]2CC(=O)O)c1 | 5.6 nM | – | 8.1 nM | – | 197 nM | 0.0643 | 12.7 nM | – |
